Tests used:
[1] = molecular target: T1, Adenosine receptor A1 (Homo sapiens) (UniProt P30542); assay: Allosteric enhancement of human adenosine A1 receptor expressed in CHO cells assessed as inhibition of CCPA-induced cAMP production at 100 nM after 10 mins; assay type: functional, cell-based
T1 sequence (whole entry): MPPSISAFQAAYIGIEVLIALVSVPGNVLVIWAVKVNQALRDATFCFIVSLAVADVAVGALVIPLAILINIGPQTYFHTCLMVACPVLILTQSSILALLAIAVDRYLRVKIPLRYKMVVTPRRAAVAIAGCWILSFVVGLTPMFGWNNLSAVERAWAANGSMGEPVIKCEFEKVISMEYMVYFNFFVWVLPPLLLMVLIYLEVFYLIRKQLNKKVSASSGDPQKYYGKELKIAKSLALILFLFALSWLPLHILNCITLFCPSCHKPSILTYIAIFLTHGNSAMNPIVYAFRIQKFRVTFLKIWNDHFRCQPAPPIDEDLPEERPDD
Outline: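 Intact hA1CHO cells (10⁶/mL) in phosphate buffer with adenosine deaminase 1.0 IU/mL and Ro 20-1724 0.5 mM, preincubated 10 min at 37 °C. Compound 100 nM plus CCPA 1 pM added for 10 min, then forskolin 1 μM for 5 min. Stopped with cold 6% TCA, ether-extracted. cAMP measured by [3H]-cAMP competition with adrenal binding protein (4 °C, 150 min). pmol/10⁶ cells, mean ± SEM of three.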

[2] = molecular target: Adenosine receptor A2a (Homo sapiens) (UniProt P29274); assay: Displacement of [3H]ZM 241385 from human adenosine A2A receptor expressed in CHO cells at 10 uM after 60 mins by scintillation counting; assay type: cell-based
Outline: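 hA2ACHO membranes in 50 mM Tris HCl, 10 mM MgCl2, pH 7.4, 4 °C for 60 min. [3H]ZM 241385 given as 1 nM in methods and 2 nM in table footnote. Compound at 10 μM from 100-fold DMSO stock, 1% DMSO final. Nonspecific binding with 1 μM ZM 241385. Filtration and scintillation counting. Percent inhibition of control specific binding, ±SEM, n=3.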

[3] = molecular target: T1, Adenosine receptor A1 (Homo sapiens); assay: Allosteric enhancement of human adenosine A1 receptor expressed in CHO cells assessed as increase of CCPA Ki at 10 uM after 90 mins by [3H]DPCPX radioligand binding assay; assay type: cell-based
Outline: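 hA1CHO membranes (50 mM Tris-HCl, pH 7.4, adenosine deaminase-treated). [3H]DPCPX 1 nM competed by CCPA (0.01 nM–1 μM) with or without test compound at 10 μM. Triplicate, 90 min at 25 °C. Nonspecific binding taken with 1 μM DPCPX. Filtration, then scintillation counting. Ki by Cheng–Prusoff. Shift = Ki(CCPA)/Ki(CCPA+enhancer). Mean ± SEM, n=3.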

[4] = molecular target: T2, Adenosine receptor A3 (Homo sapiens) (UniProt P0DMS8); assay: Displacement of [3H]MRE-3008-F20 from human adenosine A3 receptor expressed in CHO cells at 10 uM after 120 mins by scintillation counting
T2 sequence (whole entry): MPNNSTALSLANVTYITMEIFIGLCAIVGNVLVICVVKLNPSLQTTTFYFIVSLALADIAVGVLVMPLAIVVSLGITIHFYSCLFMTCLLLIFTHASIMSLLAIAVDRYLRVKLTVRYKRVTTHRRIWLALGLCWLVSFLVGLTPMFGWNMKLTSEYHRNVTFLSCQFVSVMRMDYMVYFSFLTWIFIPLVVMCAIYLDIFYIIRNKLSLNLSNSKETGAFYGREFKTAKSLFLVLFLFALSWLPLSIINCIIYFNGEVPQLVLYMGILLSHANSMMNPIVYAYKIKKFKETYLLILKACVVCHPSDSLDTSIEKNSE

[5] = molecular target: T1, Adenosine receptor A1 (Homo sapiens); assay: Displacement of [3H]DPCPX from human adenosine A1 receptor expressed in CHO cells at 10 uM after 120 mins by scintillation counting
[6] = molecular target: T1, Adenosine receptor A1 (Homo sapiens); assay: Allosteric enhancement of human adenosine A1 receptor expressed in CHO cells assessed as increase of [3H]CCPA Bmax at 10 uM after 90 mins; assay type: cell-based
Outline: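 Saturation of [3H]CCPA (0.05–20 nM) on hA1CHO membranes in 50 mM Tris-HCl, pH 7.4, with or without compound at final 10 μM. Triplicate, 25 °C, 90 min. Nonspecific binding defined with 1 μM R-PIA. Filter-bound radioactivity counted. KD and Bmax fitted by weighted nonlinear least squares; Bmax shift versus control. Mean ± SEM, n=3.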

[7] = molecular target: T1, Adenosine receptor A1 (Homo sapiens); assay: Allosteric enhancement of human adenosine A1 receptor expressed in CHO cells assessed as inhibition of forskolin-induced cAMP production at 10 uM after 10 mins; assay type: functional, cell-based
Outline: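 Whole hA1CHO cells (10⁶/mL) preincubated 10 min at 37 °C in phosphate buffer with adenosine deaminase (1.0 IU/mL) and Ro 20-1724 (0.5 mM). Compound alone at 10 μM for a further 10 min; forskolin 1 μM for 5 min. TCA stop, ether extraction, cAMP by [3H]-cAMP protein-binding competition assay. Expressed as pmol/10⁶ cells; mean ± SEM, three experiments.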

Sequence of Adenosine receptor A2a (Homo sapiens) (P29274 whole entry): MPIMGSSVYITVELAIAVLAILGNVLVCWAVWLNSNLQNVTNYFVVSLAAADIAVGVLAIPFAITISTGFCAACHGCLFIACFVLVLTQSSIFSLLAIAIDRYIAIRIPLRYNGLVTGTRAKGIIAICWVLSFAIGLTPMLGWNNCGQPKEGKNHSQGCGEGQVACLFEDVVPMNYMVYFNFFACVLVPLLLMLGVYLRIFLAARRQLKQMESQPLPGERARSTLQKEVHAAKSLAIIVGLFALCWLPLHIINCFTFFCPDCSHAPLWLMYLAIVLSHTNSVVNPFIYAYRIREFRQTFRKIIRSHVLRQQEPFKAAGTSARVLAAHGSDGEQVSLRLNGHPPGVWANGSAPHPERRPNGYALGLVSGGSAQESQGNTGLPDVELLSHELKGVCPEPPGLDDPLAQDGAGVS

Row | SMILES | inhibition [1] [%] | inhibition [2] [%] | fold change (FC) [3] | inhibition [4] [%] | inhibition [5] [%] | fold change (FC) [6] | inhibition [7] [%]
1 | C=CCN(CC=C)Cc1c(Br)sc(N)c1C(=O)c1ccc(Cl)cc1 | 13 | 1 | 1.2 | 8 | 6 | 1.2 | 8
2 | Nc1scc(CN2CCn3c(cc4cc(F)ccc43)C2)c1C(=O)c1ccc(Cl)cc1 | 65 | 2 | 7.2 | 5 | 0 | 8.2 | 69
3 | Nc1scc(CN2CCc3[nH]c4ccccc4c3C2)c1C(=O)c1ccc(Cl)cc1 | 11 | 1 | 1 | 1 | 0 | 1 | 3
4 | Nc1scc(CN2CCc3[nH]c4ccc(Cl)cc4c3C2)c1C(=O)c1ccc(Cl)cc1 | 13 | 1 | 1.1 | 1 | 2 | 1.2 | 8
5 | Cc1cccc2c1OC1(CCN(Cc3csc(N)c3C(=O)c3ccc(Cl)cc3)CC1)O2 | 47 | 1 | 4.9 | 5 | 2 | 5 | 46
6 | Nc1scc(CN2CCn3c(cc4ccccc43)C2)c1C(=O)c1ccc(Cl)cc1 | 62 | 0 | 6.6 | 3 | 3 | 7.5 | 66
7 | CN(Cc1csc(N)c1C(=O)c1ccc(Cl)cc1)c1ccc(F)cc1 | 26 | 2 | 3.4 | 4 | 3 | 3.2 | 28
8 | Cn1c2c(c3ccccc31)CN(Cc1csc(N)c1C(=O)c1ccc(Cl)cc1)CC2 | 27 | 1 | 2.9 | 2 | 2 | 3.1 | 28

The next lines start with the values.

Row | inhibition [1] [%] | inhibition [2] [%] | fold change (FC) [3] | inhibition [4] [%] | inhibition [5] [%] | fold change (FC) [6] | inhibition [7] [%] | SMILES
9 | 43 | 3 | 4.1 | 1 | 0 | 4.6 | 41 | Nc1scc(CN2CCc3ccccc3C2)c1C(=O)c1ccc(Cl)cc1
10 | 18 | 1 | 1.5 | 9 | 3 | 1.8 | 15 | CC(C)c1ccc(OCc2csc(N)c2C(=O)c2ccc(Cl)cc2)cc1
11 | 28 | 1 | 3.2 | 7 | 6 | 3.5 | 31 | Nc1sc(-c2ccccc2)c(CN(C2CCCCC2)C2CCCCC2)c1C(=O)c1ccc(Cl)cc1
12 | 29 | 1 | 2.5 | 11 | 1 | 3.1 | 28 | CCCN(CCC)Cc1c(-c2ccccc2)sc(N)c1C(=O)c1ccc(Cl)cc1
13 | 12 | 6 | 1.3 | 11 | 5 | 1.2 | 9 | CC(C)N(Cc1c(-c2ccccc2)sc(N)c1C(=O)c1ccc(Cl)cc1)C(C)C
14 | 12 | 1 | 1.1 | 5 | 1 | 1.1 | 5 | CCCCN(C)Cc1c(-c2ccccc2)sc(N)c1C(=O)c1ccc(Cl)cc1
15 | 22 | 1 | 2.7 | 7 | 1 | 2.9 | 24 | Nc1sc(-c2ccccc2)c(CN2CCCCC2)c1C(=O)c1ccc(Cl)cc1
16 | 14 | 0 | 1 | 3 | 1 | 1 | 4 | CC(C)N(Cc1csc(N)c1C(=O)c1ccc(Cl)cc1)C(C)C
17 | 14 | 1 | 1.4 | 3 | 1 | 1.5 | 12 | CC(C)N(Cc1c(Br)sc(N)c1C(=O)c1ccc(Cl)cc1)C(C)C
18 | 10 | 1 | 1 | 2 | 1 | 1.1 | 6 | CN(C)Cc1c(-c2ccccc2)sc(N)c1C(=O)c1ccc(Cl)cc1
